# Experimental data reported in the array DNA melting data of Ke et al. (doi:10.1101/2024.01.08.574731).
# Legend:
# [1] = melting temperature; fluorescence melt of hairpins on a sequencing array, two-state fit, raised by 9.35 °C to match UV melts; details: sodium 0.088 M
# Method in brief: (§1)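 Hairpins were imaged by Cy3 fluorescence on a sequenced MiSeq flow cell with annealed Cy3 and quencher oligos, in 50 mM Na-HEPES pH 8.0, 25 mM NaCl, in 2.5 °C steps up to 60 °C. Bootstrapped two-state fits of normalised signals gave melting temperature and folding enthalpy. Four replicates were combined by inverse variance, and fitted temperatures were raised by 9.35 °C to match UV melts.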
# [2] = folding enthalpy; higher = less favourable; fluorescence melt of hairpins on a sequencing array, two-state fit; details: sodium 0.088 M
# Method in brief: as §1
Sequence,Tm [1] [°C],folding enthalpy [2] [kcal/mol]
GTCATAGGAAACTATGGC (.(((((....))))).),44.6,-29.1
GTCATCCGAAAGGAGGAC (((.(((....))).))),58.6,-36.3
GTCATCGAAAGATAAGAC ((((((....)))..))),31.6,-21
GTCATCGAAAGATACGAC ((((((....)))..))),35,-20.9
GTCATCGAAAGATATGAC ((((((....)))..))),34.6,-20
GTCATCGAAAGATTCGAC ((((((....)))..))),25.8,-12.3
GTCATCGCGAAAGCGGAC (((..(((....)))))),39.9,-11.1
GTCATCGGAAACAATGAC (((((.(....).))))),36.1,-28
GTCATCGGAAACGATAAC ((.((((....)))).)),32.2,-19.7
GTCATGACGAAAGTCGAC (((..(((....)))))),38.6,-14.9
GTCATGCGAAAGCAGAC (((.(((....)))))),49.8,-22.4
GTCATTCGAAAGAAAGAC (((.(((....))).))),38.4,-30.6
GTCCAACGAAAGTTCGAC (((.(((....))).))),35.9,-27
GTCCAAGCGAAAGCTGAC (((..(((....)))))),41.4,-14.4
GTCCACACGAAAGTGGAC (((..(((....)))))),56.3,-29.9
GTCCACCCGAAAGGGGAC (((..(((....)))))),47,-18.5
GTCCACCGAAAGGTTGAC (((.(((....))).))),49.3,-29.6
GTCCACGAAAGTGAGAC ((((((....))).))),52.2,-23.8
GTCCACGAAAGTGATGAC ((((((....)))..))),39.4,-14.8
GTCCACGAAAGTGGAGAC ((((((....)))..))),48.7,-9.62
GTCCACGAAAGTGGCGAC ((((((....)))..))),58.8,-13.4
GTCCACGAAAGTGTCGAC ((((((....)))..))),33.8,-14
GTCCACGGAAACATGGAC (((((.(....).))))),43.2,-25.5

Sequence,Tm [1] [°C],folding enthalpy [2] [kcal/mol]
GTCCAGCGAAAGCTGAC (((.(((....)))))),46.4,-11.4
GTCCAGGAAACTGGAC ((((((....)))))),62.4,-34
GTCCATCCGAAAGGAGAC (((..(((....)))))),24.8,-14.8
GTCCATGGAAACATGAAC ((.((((....)))).)),36.4,-18.5
GTCCCACGAAAGTGCGAC (((.(((....))).))),46.5,-24.9
GTCCCACGAAAGTGTGAC (((.(((....))).))),50.4,-33
GTCCCAGGAAACTAGGAC ((((.((....)).)))),35.9,-21.5
GTCCCCGAAAGGGCCGAC ((((((....)))..))),33,-12.1
GTCCCCGAAAGGGCGAC ((((((....))).))),52.7,-20.8
GTCCCCGAAAGGGCTGAC ((((((....)))..))),34.8,-11.7
GTCCCCGAAAGGGGTGAC ((((((....)))..))),45,-8.1
GTCCCGCGAAAGCGCGAC (((.(((....))).))),49.5,-21.4
GTCCCGGGAAACCGAGAC (((.(((....))).))),46.3,-25.8
GTCCCTCCGAAAGGAGAC (((..(((....)))))),26.4,-9.1
GTCCCTCGAAAGAGGAC (((.(((....)))))),51.3,-14
GTCCCTGGAAACAGAGAC (((.(((....))).))),36.3,-28.4
GTCCGAGCGAAAGCTGAC (((..(((....)))))),37.2,-14.5
GTCCGCGAAAGCGACGAC ((((((....)))..))),57.6,-14
GTCCGCGAAAGCGAGGAC ((((((....)))..))),54.9,-21
GTCCGGGGAAACCCGAAC ((.((((....)))).)),44.2,-18.5
GTCCGGGGAAACCTGGAC ((((.((....)).)))),55.5,-36.6
GTCCGTGGAAACACAGAC (((.(((....))).))),40.5,-28.2
GTCCGTGGAAACACGGGC (.(((((....))))).),63.8,-24.1

Sequence,Tm [1] [°C],folding enthalpy [2] [kcal/mol]
GTCCTACGAAAGTATGAC (((.(((....))).))),41.9,-32.3
GTCCTAGAAATAGGAC ((((((....)))))),50.6,-36.6
GTCCTAGGAAACTAGGGC (.(((((....))))).),49.4,-32.9
GTCCTCCCGAAAGGGGAC (((..(((....)))))),44.8,-14.3
GTCCTCCGAAAGGAAGAC (((.(((....))).))),43.9,-27.5
GTCCTCGAAAGAGAGAC ((((((....))).))),46.6,-20.2
GTCCTCGAAAGAGCAGAC ((((((....)))..))),30.1,-19.8
GTCCTCGAAAGAGCCGAC ((((((....)))..))),26.7,-12.4
GTCCTCGAAAGAGGGAC ((((((....))).))),53.9,-15.7
GTCCTCGCGAAAGCGGAC (((..(((....)))))),43.7,-12.7
GTCCTGCGAAAGCAGAC (((.(((....)))))),47.4,-12.1
GTCCTGGCGAAAGCCGAC (((..(((....)))))),32.9,-9.43
GTCCTGGGAAACTAGGGC (.(((.(....).))).),40,-28.8
GTCCTTCGAAAGAAAGAC (((.(((....))).))),34.4,-19.1
GTCCTTCGAAAGAATGAC (((.(((....))).))),39.2,-30.3
GTCCTTGGAAACAAGAAC ((.((((....)))).)),30.5,-14.2
GTCGAAGGAAACCTCGAC (((((.(....).))))),48,-31.8
GTCGAATCGAAAGATGAC (((..(((....)))))),32.6,-19.9
GTCGACCCGAAAGGGGAC (((..(((....)))))),40,-13.4
GTCGACCGAAAGGTAGAC (((.(((....))).))),59.8,-36.4
GTCGACCGAAAGGTGAC (((.(((....)))))),51.8,-22.4
GTCGACGAAAGTCACGAC ((((((....)))..))),45.4,-18.6
GTCGACGAAAGTCCAGAC ((((((....)))..))),38.9,-16.1

Sequence,Tm [1] [°C],folding enthalpy [2] [kcal/mol]
GTCGACGAAAGTCCGAC ((((((....))).))),51.7,-21.3
GTCGACGAAAGTCTAGAC ((((((....)))..))),42.3,-24
GTCGACGGAAACGCCGAC ((((.((....)).)))),55.3,-44.7
GTCGAGACGAAAGTCGAC (((..(((....)))))),51.4,-20.9
GTCGAGCCGAAAGGCGAC (((..(((....)))))),50.3,-8.79
GTCGAGCGAAAGCTAGAC (((.(((....))).))),60.5,-33.5
GTCGAGGGAAACCTCAAC ((.((((....)))).)),36.5,-18.1
GTCGATACGAAAGTAGAC (((..(((....)))))),35.8,-20.3
GTCGATGGAAACACCGAC ((((.((....)).)))),47.2,-38
GTCGCACGAAAGTGGAC (((.(((....)))))),49.9,-18.8
GTCGCAGGAAACCACGAC ((((..(....)..)))),35.4,-28
GTCGCAGGAAACCGCAAC ((.((.(....).)).)),25.8,-12.8
GTCGCATCGAAAGATGAC (((..(((....)))))),28.9,-13.4
GTCGCCGCGAAAGCGGAC (((..(((....)))))),32.8,-6.08
GTCGCGCGAAAGCGAGAC (((.(((....))).))),68.2,-25.4
GTCGCGGGAAACCGCAAC ((.((((....)))).)),44.1,-13.3
GTCGCGGGAAACCGTGAC (((.(((....))).))),59.8,-35.2
GTCGCGGGAAACTGCGAC (((((.(....).))))),65.3,-41.2
GTCGCGGGAAACTGCGGC (.(((.(....).))).),54.7,-27.1
GTCGCTCCGAAAGGAGAC (((..(((....)))))),34.9,-10.5
GTCGCTCGAAAGAGGAC (((.(((....)))))),45.4,-18.1
GTCGCTCGAAAGAGTGAC (((.(((....))).))),62.6,-43.3
